Test results reported in ChEMBL document CHEMBL3596195, “Novel cajaninstilbene acid derivatives as antibacterial agents” (Eur J Med Chem, 2015).
In brackets after ≈: the same amount, converted by molar mass.

What was measured:
Staphylococcus aureus [1] = experiment: Antibacterial activity against methicillin-resistant Staphylococcus aureus ATCC515992 assessed as bacterial growth inhibition after 24 hrs by broth dilution method; type: functional; settings: ATCC515992, 24 h
Staphylococcus aureus [2] = experiment: Antibacterial activity against methicillin-resistant Staphylococcus aureus ATCC513045 assessed as bacterial growth inhibition after 24 hrs by broth dilution method; type: functional; settings: ATCC513045, 24 h
[3] = Selectivity index, ratio of IC50 for mouse RAW264.7 cells to MIC for methicillin-resistant Staphylococcus aureus ATCC51033; type: toxicity; settings: read-out: Selectivity Index
Procedure, shortened: (§1)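 SI = IC50 in mouse RAW 264.7 macrophages divided by broth-dilution MIC. For cytotoxicity, cells in DMEM/10% FBS/2 mM L-glutamine were seeded at 10,000/well for 12 h. They were then dosed across a concentration gradient in 1% FBS medium with DMSO below 0.1% for 72 h. Read-out was MTT, absorbance 562 nm, 4 wells × at least 3 runs.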

[4] = Selectivity index, ratio of IC50 for mouse RAW264.7 cells to MIC for methicillin-resistant Staphylococcus aureus ATCC62202; type: toxicity; settings: read-out: Selectivity Index; procedure, shortened: as §1
Staphylococcus aureus [5] = experiment: Antibacterial activity against Staphylococcus aureus ATCC25923 assessed as bacterial growth inhibition after 24 hrs by broth dilution method; type: functional; settings: ATCC25923, 24 h
[6] = Selectivity index, ratio of IC50 for mouse RAW264.7 cells to MIC for methicillin-resistant Staphylococcus aureus ATCC510019; type: toxicity; settings: read-out: Selectivity Index; procedure, shortened: as §1
Bacillus subtilis [7] = experiment: Antibacterial activity against Bacillus subtilis ATCC6633 assessed as bacterial growth inhibition after 24 hrs by broth dilution method; type: functional; settings: ATCC6633, 24 h
Staphylococcus aureus [8] = experiment: Antibacterial activity against methicillin-resistant Staphylococcus aureus ATCC51033 assessed as bacterial growth inhibition after 24 hrs by broth dilution method; type: functional; settings: ATCC51033, 24 h
Staphylococcus aureus [9] = experiment: Antibacterial activity against methicillin-resistant Staphylococcus aureus ATCC43300 assessed as bacterial growth inhibition after 24 hrs by broth dilution method; type: functional; settings: ATCC43300, 24 h
[10] = Selectivity index, ratio of IC50 for mouse RAW264.7 cells to MIC for Staphylococcus aureus ATCC25923; type: toxicity; settings: read-out: Selectivity Index; procedure, shortened: as §1
[11] = system: Staphylococcus epidermidis; experiment: Antibacterial activity against Staphylococcus epidermidis ATCC12228 assessed as bacterial growth inhibition after 24 hrs by broth dilution method; type: functional; settings: ATCC12228, 24 h
Staphylococcus aureus [12] = experiment: Antibacterial activity against methicillin-resistant Staphylococcus aureus ATCC52056 assessed as bacterial growth inhibition after 24 hrs by broth dilution method; type: functional; settings: ATCC52056, 24 h
Escherichia coli = experiment: Antibacterial activity against Escherichia coli ATCC25922 assessed as bacterial growth inhibition after 24 hrs by broth dilution method; type: functional; settings: ATCC25922, 24 h
Pseudomonas aeruginosa = experiment: Antibacterial activity against Pseudomonas aeruginosa ATCC2785 assessed as bacterial growth inhibition after 24 hrs by broth dilution method; type: functional; settings: ATCC2785, 24 h
Staphylococcus aureus [13] = experiment: Antibacterial activity against methicillin-resistant Staphylococcus aureus ATCC425055 assessed as bacterial growth inhibition after 24 hrs by broth dilution method; type: functional; settings: ATCC425055, 24 h
Staphylococcus aureus [14] = experiment: Antibacterial activity against methicillin-resistant Staphylococcus aureus ATCC62202 assessed as bacterial growth inhibition after 24 hrs by broth dilution method; type: functional; settings: ATCC62202, 24 h
[15] = Cytotoxicity against mouse RAW264.7 cells assessed as cell viability at 8 ug/ml after 72 hrs by MTT assay; type: cell-based; settings: read-out: Activity
Procedure, shortened: (§2)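 Mouse RAW 264.7 macrophages grown in DMEM with 10% FBS, 2 mM L-glutamine and penicillin/streptomycin at 37 °C, 5% CO2. Seeded at 10,000 cells/well for 12 h. Compound diluted 1000× from DMSO stock into 1% FBS medium (DMSO under 0.1%), over a concentration gradient, 72 h exposure. MTT formazan dissolved in DMSO for 45 min, absorbance read at 562 nm. Quadruplicate wells, at least three runs (N = 12).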

Bacillus subtilis [16] = experiment: Ratio of norfloxacin MIC to compound MIC for Bacillus subtilis ATCC6633 after 24 hrs by broth dilution method; type: functional
[17] = Selectivity index, ratio of IC50 for mouse RAW264.7 cells to MIC for methicillin-resistant Staphylococcus aureus ATCC515992; type: toxicity; procedure, shortened: as §1
Staphylococcus aureus [18] = experiment: Antibacterial activity against methicillin-resistant Staphylococcus aureus ATCC523512 assessed as bacterial growth inhibition after 24 hrs by broth dilution method; type: functional; settings: ATCC523512, 24 h
RAW264.7 = experiment: Cytotoxicity against mouse RAW264.7 cells assessed as inhibition of cell viability after 72 hrs by MTT assay; type: cell-based; settings: RAW264.7, 72 h; procedure, shortened: as §2
Staphylococcus aureus [19] = experiment: Ratio of penicillin MIC to compound MIC for Staphylococcus aureus ATCC25923 after 24 hrs by broth dilution method; type: functional
[20] = Selectivity index, ratio of IC50 for mouse RAW264.7 cells to MIC for methicillin-resistant Staphylococcus aureus ATCC52056; type: toxicity; settings: read-out: Selectivity Index; procedure, shortened: as §1
Proteus vulgaris = experiment: Antibacterial activity against Proteus vulgaris ATCC49101 assessed as bacterial growth inhibition after 24 hrs by broth dilution method; type: functional; settings: ATCC49101, 24 h
Staphylococcus aureus [21] = experiment: Antibacterial activity against methicillin-resistant Staphylococcus aureus ATCC510019 assessed as bacterial growth inhibition after 24 hrs by broth dilution method; type: functional; settings: ATCC510019, 24 h
Staphylococcus aureus [22] = experiment: Ratio of norfloxacin MIC to compound MIC for Staphylococcus aureus ATCC25923 after 24 hrs by broth dilution method; type: functional
Procedure, shortened: (§3)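 MICs came from broth double dilution from 256 µg/mL in 5×10^5 cells/mL culture, 37 °C, 24 h, read visually as the lowest concentration without turbidity. The ratio is the reference antibiotic's MIC over the compound's MIC.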

[23] = Selectivity index, ratio of IC50 for mouse RAW264.7 cells to MIC for Staphylococcus epidermidis ATCC12228; type: toxicity; settings: read-out: Selectivity Index; procedure, shortened: as §1
[24] = Selectivity index, ratio of IC50 for mouse RAW264.7 cells to MIC for methicillin-resistant Staphylococcus aureus ATCC425055; type: toxicity; settings: read-out: Selectivity Index; procedure, shortened: as §1
[25] = Selectivity index, ratio of IC50 for mouse RAW264.7 cells to MIC for methicillin-resistant Staphylococcus aureus ATCC43300; type: toxicity; settings: read-out: Selectivity Index; procedure, shortened: as §1
[26] = Selectivity index, ratio of IC50 for mouse RAW264.7 cells to MIC for Bacillus subtilis ATCC6633; type: toxicity; settings: read-out: Selectivity Index; procedure, shortened: as §1
[27] = system: Staphylococcus epidermidis; experiment: Ratio of penicillin MIC to compound MIC for Staphylococcus epidermidis ATCC12228 after 24 hrs by broth dilution method; type: functional; procedure, shortened: as §3
[28] = Selectivity index, ratio of IC50 for mouse RAW264.7 cells to MIC for methicillin-resistant Staphylococcus aureus ATCC523512; type: toxicity; settings: read-out: Selectivity Index; procedure, shortened: as §1
[29] = Selectivity index, ratio of IC50 for mouse RAW264.7 cells to MIC for methicillin-resistant Staphylococcus aureus ATCC513045; type: toxicity; settings: read-out: Selectivity Index; procedure, shortened: as §1
[30] = system: Staphylococcus epidermidis; experiment: Ratio of norfloxacin MIC to compound MIC for Staphylococcus epidermidis ATCC12228 after 24 hrs by broth dilution method; type: functional

COc1cc(/C=C/c2ccc(F)cc2F)c(C(=O)O)c(O)c1CC=C(C)C
MIC (Staphylococcus aureus [1]): 1 µg/mL (≈ 2.67 µM)
MIC (Staphylococcus aureus [2]): 2 µg/mL (≈ 5.34 µM)
selectivity ratio [3]: 46.5
selectivity ratio [4]: 46.5
MIC (Staphylococcus aureus [5]): 1 µg/mL (≈ 2.67 µM)
selectivity ratio [6]: 23.3
MIC (Bacillus subtilis [7]): 2 µg/mL (≈ 5.34 µM)
MIC (Staphylococcus aureus [8]): 1 µg/mL (≈ 2.67 µM)
MIC (Staphylococcus aureus [9]): 2 µg/mL (≈ 5.34 µM)
selectivity ratio [10]: 46.5
MIC [11]: 0.5 µg/mL (≈ 1.34 µM)
MIC (Staphylococcus aureus [12]): 2 µg/mL (≈ 5.34 µM)
MIC (Escherichia coli): > 128 µg/mL
MIC (Pseudomonas aeruginosa): > 64 µg/mL
MIC (Staphylococcus aureus [13]): 0.5 µg/mL (≈ 1.34 µM)
MIC (Staphylococcus aureus [14]): 1 µg/mL (≈ 2.67 µM)
viability at 72 h, 8 ug/ml [15]: 94.4%
Ratio (Bacillus subtilis [16]): 8
selectivity ratio [17]: 46.5
MIC (Staphylococcus aureus [18]): 2 µg/mL (≈ 5.34 µM)
IC50 (RAW264.7): 46.5 µg/mL (≈ 124 µM)
Ratio (Staphylococcus aureus [19]): 64
selectivity ratio [20]: 23.3
MIC (Proteus vulgaris): > 64 µg/mL
MIC (Staphylococcus aureus [21]): 2 µg/mL (≈ 5.34 µM)

COc1cc(/C=C/c2ccc(C(F)(F)F)cc2)c(C(=O)O)c(O)c1CC=C(C)C
Ratio (Staphylococcus aureus [22]): 8
selectivity ratio [23]: 12.9
MIC (Staphylococcus aureus [1]): 0.5 µg/mL (≈ 1.23 µM)
MIC (Staphylococcus aureus [2]): 8 µg/mL (≈ 19.7 µM)
selectivity ratio [3]: 12.9
selectivity ratio [4]: 12.9
selectivity ratio [24]: 12.9
MIC (Staphylococcus aureus [5]): 2 µg/mL (≈ 4.92 µM)
selectivity ratio [6]: 12.9
MIC (Bacillus subtilis [7]): 1 µg/mL (≈ 2.46 µM)
MIC (Staphylococcus aureus [8]): 1 µg/mL (≈ 2.46 µM)
MIC (Staphylococcus aureus [9]): 2 µg/mL (≈ 4.92 µM)
selectivity ratio [10]: 12.9
MIC [11]: 2 µg/mL (≈ 4.92 µM)
selectivity ratio [25]: 12.9
MIC (Staphylococcus aureus [12]): 4 µg/mL (≈ 9.84 µM)
MIC (Escherichia coli): > 128 µg/mL
selectivity ratio [26]: 12.9
MIC (Pseudomonas aeruginosa): > 64 µg/mL
Ratio [27]: 64
MIC (Staphylococcus aureus [13]): 0.5 µg/mL (≈ 1.23 µM)
MIC (Staphylococcus aureus [14]): 0.5 µg/mL (≈ 1.23 µM)
selectivity ratio [28]: 12.9
viability at 72 h, 8 ug/ml [15]: 90.6%
selectivity ratio [17]: 51.4
MIC (Staphylococcus aureus [18]): 0.5 µg/mL (≈ 1.23 µM)
IC50 (RAW264.7): 25.7 µg/mL (≈ 63.3 µM)
Ratio (Staphylococcus aureus [19]): 1
selectivity ratio [20]: 6.43
MIC (Proteus vulgaris): > 64 µg/mL
MIC (Staphylococcus aureus [21]): 2 µg/mL (≈ 4.92 µM)
selectivity ratio [29]: 12.9

COc1cc(/C=C/c2cccc(F)c2)c(C(=O)O)c(O)c1CC=C(C)C
selectivity ratio [23]: 5.04
MIC (Staphylococcus aureus [1]): 1 µg/mL (≈ 2.81 µM)
MIC (Staphylococcus aureus [2]): 2 µg/mL (≈ 5.61 µM)
selectivity ratio [3]: 5.04
selectivity ratio [4]: 5.04
selectivity ratio [24]: 5.04
MIC (Staphylococcus aureus [5]): 4 µg/mL (≈ 11.2 µM)
selectivity ratio [6]: 20.2
Ratio [30]: 8
MIC (Bacillus subtilis [7]): 0.5 µg/mL (≈ 1.4 µM)
MIC (Staphylococcus aureus [8]): 1 µg/mL (≈ 2.81 µM)
MIC (Staphylococcus aureus [9]): 1 µg/mL (≈ 2.81 µM)
selectivity ratio [10]: 5.04
MIC [11]: 2 µg/mL (≈ 5.61 µM)
selectivity ratio [25]: 5.04
MIC (Staphylococcus aureus [12]): 0.5 µg/mL (≈ 1.4 µM)
MIC (Escherichia coli): > 128 µg/mL
selectivity ratio [26]: 5.04
MIC (Pseudomonas aeruginosa): > 64 µg/mL
MIC (Staphylococcus aureus [13]): 2 µg/mL (≈ 5.61 µM)
MIC (Staphylococcus aureus [14]): 0.5 µg/mL (≈ 1.4 µM)
selectivity ratio [28]: 5.04
viability at 72 h, 8 ug/ml [15]: 91.7%
selectivity ratio [17]: 20.2
MIC (Staphylococcus aureus [18]): 2 µg/mL (≈ 5.61 µM)
IC50 (RAW264.7): 20.2 µg/mL (≈ 56.6 µM)
Ratio (Staphylococcus aureus [19]): 64
selectivity ratio [20]: 40.3
MIC (Proteus vulgaris): > 64 µg/mL
MIC (Staphylococcus aureus [21]): 1 µg/mL (≈ 2.81 µM)
selectivity ratio [29]: 5.04

COc1cc(/C=C/c2ccccc2F)c(C(=O)O)c(O)c1CC=C(C)C
selectivity ratio [23]: 6.17
MIC (Staphylococcus aureus [1]): 2 µg/mL (≈ 5.61 µM)
MIC (Staphylococcus aureus [2]): 2 µg/mL (≈ 5.61 µM)
selectivity ratio [3]: 6.17
selectivity ratio [4]: 6.17
selectivity ratio [24]: 6.17
MIC (Staphylococcus aureus [5]): 4 µg/mL (≈ 11.2 µM)
selectivity ratio [6]: 12.3
Ratio [30]: 8
MIC (Bacillus subtilis [7]): 0.5 µg/mL (≈ 1.4 µM)
MIC (Staphylococcus aureus [8]): 1 µg/mL (≈ 2.81 µM)
MIC (Staphylococcus aureus [9]): 1 µg/mL (≈ 2.81 µM)
selectivity ratio [10]: 6.17
MIC [11]: 1 µg/mL (≈ 2.81 µM)
selectivity ratio [25]: 6.17
MIC (Staphylococcus aureus [12]): 2 µg/mL (≈ 5.61 µM)
MIC (Escherichia coli): 64 µg/mL (≈ 180 µM)
selectivity ratio [26]: 6.17
MIC (Pseudomonas aeruginosa): > 64 µg/mL
MIC (Staphylococcus aureus [13]): 0.5 µg/mL (≈ 1.4 µM)
MIC (Staphylococcus aureus [14]): 0.5 µg/mL (≈ 1.4 µM)
selectivity ratio [28]: 6.17
viability at 72 h, 8 ug/ml [15]: 92.7%
selectivity ratio [17]: 12.3
MIC (Staphylococcus aureus [18]): 2 µg/mL (≈ 5.61 µM)
IC50 (RAW264.7): 24.7 µg/mL (≈ 69.3 µM)
Ratio (Staphylococcus aureus [19]): 64
selectivity ratio [20]: 12.3
MIC (Proteus vulgaris): > 64 µg/mL
MIC (Staphylococcus aureus [21]): 2 µg/mL (≈ 5.61 µM)
selectivity ratio [29]: 6.17
